Test results reported in ChEMBL document CHEMBL1132941, “Structure-activity study on the in vitro antiprotozoal activity of glutathione derivatives” (2000).
Active and inactive are the calls of the source. The rule behind the calls is not given here.

Assays:
[1] = system: K562; assay: Tested for cytotoxicity in human K562 cells; type: functional; conditions: read-out: ID50 (the source's name)
In short: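 K562 human CML cells in RPMI + 10% fetal calf serum at 37 °C, 5% CO₂, humidified. Exposed to compound for 5 days. Viability read by the semi-automated NCI MTT-type (Mosmann) tetrazolium assay, run by an external institute.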

[2] = system: Leishmania donovani; assay: Evaluated for antiparasitic activity against Leishmania donovani; NA is Not active.; type: functional, organism-based
In short: (§1)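 L. donovani (strain MHOM/ET/67/L82) amastigotes from hamster passage, used to infect starch-elicited peritoneal macrophages from female CD1 mice (4 × 10⁴/well, RPMI-1640 + 10% HIFCS) at 10:1 after 24 h adherence. Drug given as a 3-fold dilution series, top concentration ~30 µM, quadruplicate, 5 days. Read-out is % macrophages cleared of amastigotes versus untreated control. Sodium stibogluconate serves as control.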

[3] = system: Trypanosoma brucei; assay: Evaluated for antiparasitic activity against brucei trypomastigotes; type: functional; conditions: read-out: ED50 (the source's name)
In short: (§2)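 T. brucei S427 bloodstream trypomastigotes in HMI-18 + 20% HIFCS, seeded at 2 × 10⁵/mL mixed with equal volume of compound. Compound given as a 3-fold dilution series from 30 µM top, triplicate, 3 days at 37 °C, 5% CO₂. Growth measured by tetrazolium colorimetric assay on day 3 and expressed as % inhibition versus untreated control. Pentamidine serves as positive control.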

[4] = system: Trypanosoma cruzi; assay: Evaluated for antiparasitic activity against Trypanosoma cruzi amastigotes; NA is Not active.; type: functional, organism-based
In short: (§3)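 T. cruzi (strain MHOM/BR/OO/Y) trypomastigotes, MDCK-derived, used to infect starch-elicited peritoneal macrophages from female CD1 mice (4 × 10⁴/well, RPMI-1640 + 10% HIFCS) at 5:1 after 24 h. Drug given as a 3-fold dilution series up to ~30 µM, quadruplicate, 3 days. Activity is scored as % macrophages cleared of amastigotes relative to untreated control. Nifurtimox serves as control.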

[5] = system: Trypanosoma brucei; assay: Evaluated for antiparasitic activity against brucei trypomastigotes; NA is Not active.; type: functional, organism-based; in short: as §2
[6] = system: Trypanosoma cruzi; assay: Compound is evaluated for antiparasitic activity against Trypanosoma cruzi amastigotes.; type: functional; in short: as §3
[7] = system: Leishmania donovani; assay: Evaluated for antiparasitic activity against Leishmania donovani; type: functional; in short: as §1
[8] = system: Trypanosoma cruzi; assay: Compound is evaluated for antiparasitic activity against Trypanosoma cruzi amastigotes; type: functional; in short: as §3
[9] = system: Leishmania donovani; assay: Compound is evaluated for antiparasitic activity against Leishmania donovani; type: functional; in short: as §1
[10] = system: Trypanosoma cruzi; assay: Compound is evaluated for antiparasitic activity against Trypanosoma cruzi; type: functional; in short: as §3
[11] = system: Trypanosoma brucei; assay: Compound is evaluated for antiparasitic brucei trypomastigotes percent inhibition is given in parentheses; type: functional; conditions: read-out: ED50 (the source's name); in short: as §2

Structure (SMILES) | EC50 [3] | IC50 [1] | NA [2] | NA [4] | further results
COC(=O)CNC(=O)C(CSCc1ccc(Br)cc1)NC(=O)CCC(NC=O)C(=O)OC (stereo not given) |  | > 50 µM | inactive |  | NA [5]: inactive; Inhibition [6]: 12%
CCCCOC(=O)CNC(=O)C(CSc1ccc([N+](=O)[O-])cc1[N+](=O)[O-])NC(=O)CCC(NC(=O)OCc1ccccc1)C(=O)OCCCC (stereo not given) | 1.07 µM | 21.8 µM |  |  | ED50 [7]: > 30 µM
O=CNC(CCC(=O)NC(CSCc1ccc(Br)cc1)C(=O)NCC(=O)O)C(=O)O (stereo not given) |  | > 50 µM | inactive |  | NA [5]: inactive; Inhibition [8]: 11%
COC(=O)CNC(=O)C(CSCc1ccc(Br)cc1)NC(=O)CCC(NC(=O)OCc1ccccc1)C(=O)O (stereo not given) |  | > 50 µM | inactive | inactive | NA [5]: inactive
NC(=O)CNC(=O)C(CSCc1ccc(Br)cc1)NC(=O)CCC(N)C(N)=O (stereo not given) |  | > 50 µM |  | inactive | NA [5]: inactive; Inhibition [9]: 4%
NC(=O)CNC(=O)C(CSCc1ccc(Br)cc1)NC(=O)CCC(NC(=O)OCc1ccccc1)C(=O)O (stereo not given) |  | > 50 µM | inactive | inactive | NA [5]: inactive
COC(=O)CNC(=O)C(CSCc1ccc(Br)cc1)NC(=O)CCC(N)C(=O)OC (stereo not given) |  | > 50 µM |  | inactive | NA [5]: inactive; Inhibition [9]: 8.7%
CCCCCCCCOC(=O)CNC(=O)C(CSc1ccc([N+](=O)[O-])cc1[N+](=O)[O-])NC(=O)CCC(NC(=O)OCc1ccccc1)C(=O)OCCCCCCCC (stereo not given) |  | 24.7 µM |  |  | ED50 [7]: > 50 µM
O=C(CCC(NC(=O)OCc1ccccc1)C(=O)OC1CCCCC1)NC(CSc1ccc([N+](=O)[O-])cc1[N+](=O)[O-])C(=O)NCC(=O)OC1CCCCC1 (stereo not given) | 0.19 µM | 15.9 µM |  |  | ED50 [10]: 3 µM
COC(=O)CNC(=O)C(CSCc1ccc(Br)cc1)NC(=O)CCC(NC(=O)OCc1ccccc1)C(=O)OC (stereo not given) |  | 16.7 µM |  |  | EC50 [11]: > 30 µM
CCCCCCOC(=O)CNC(=O)C(CSc1ccc([N+](=O)[O-])cc1[N+](=O)[O-])NC(=O)CCC(NC(=O)OCc1ccccc1)C(=O)OCCCCCC (stereo not given) | 5.8 µM | > 50 µM |  |  | ED50 [7]: > 50 µM; ED50 [10]: < 50 µM

Further lines, with some results ahead:

EC50 [3] | Structure (SMILES) | IC50 [1] | NA [2] | NA [4] | further results
< 30 µM | NC(=O)CNC(=O)C(CSCc1ccc(Br)cc1)NC(=O)CCC(N)C(=O)O (stereo not given) | > 50 µM | inactive | inactive | 
> 30 µM | CC(=O)NC(CCC(=O)NC(CSCc1ccc(Br)cc1)C(=O)NCC(=O)O)C(=O)O (stereo not given) | > 50 µM | inactive | inactive | 
1.9 µM | CCCCOC(=O)CNC(=O)C(CSCc1ccc(Br)cc1)NC(=O)CCC(NC(=O)OCc1ccccc1)C(=O)OCCCC (stereo not given) | 16.7 µM |  |  | Inhibition [9]: 68%
> 30 µM | NC(=O)CNC(=O)C(CSCc1ccc(Br)cc1)NC(=O)CCC(NC(=O)OCc1ccccc1)C(N)=O (stereo not given) | > 50 µM | inactive | inactive | 
> 30 µM | O=C(O)CNC(=O)C(CSCc1ccc(Br)cc1)NC(=O)CCC(NC(=O)OCc1ccccc1)C(=O)O (stereo not given) | > 50 µM | inactive | inactive | 
6 µM | CCCOC(=O)CNC(=O)C(CSc1ccc([N+](=O)[O-])cc1[N+](=O)[O-])NC(=O)CCC(NC(=O)OCc1ccccc1)C(=O)OCCC (stereo not given) | 17.6 µM |  |  | ED50 [7]: > 30 µM
17 µM | COC(=O)CNC(=O)C(CSC(=O)OCc1ccccc1)NC(=O)CCC(NC(=O)OCc1ccccc1)C(=O)OC (stereo not given) | 1.26 µM |  |  | 
> 30 µM | COC(=O)CNC(=O)C(CSCc1ccc(Br)cc1)NC(=O)CCC(N)C(=O)O (stereo not given) | > 50 µM | inactive | inactive | 
16.2 µM | COC(=O)CNC(=O)C(CSc1ccc([N+](=O)[O-])cc1[N+](=O)[O-])NC(=O)CCC(NC(=O)OCc1ccccc1)C(=O)OC (stereo not given) | 23.4 µM |  |  | ED50 [7]: > 30 µM
3.2 µM | COC(=O)CNC(=O)C(CSC(=O)OCc1ccccc1)NC(=O)CCC(NC(C)=O)C(=O)OC (stereo not given) | > 50 µM |  |  | 
> 30 µM | N[C@@H](CCC(=O)N[C@@H](CSCc1ccc(Br)cc1)C(=O)NCC(=O)O)C(=O)O | > 50 µM | inactive | inactive | 
